# Laboratory results as given in ChEMBL document CHEMBL1122869, “Substituted benzamides with conformationally restricted side chains. 1. Quinolizidine derivatives as selective gastric prokinetic agents” (1985).
# What was measured:
# [1] = system: Rattus norvegicus; assay: Tested for stimulation of intragastric pressure in rat on sc administration; range 1-50 mg/kg; format: functional
# Procedure, shortened: (§1)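 Male Wistar rats (200-500 g) with chronic gastric fistula, fasted overnight and restrained in Bollman cages. Only animals with basal motility <4 mmHg mean amplitude were used. Pressure waves were recorded via the fistula through a transducer over four 10-min periods before and after sc dosing, and the mean motility index was derived from them. Usually four groups of 10 rats received graded doses or vehicle.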
# [2] = system: Rattus norvegicus; assay: Tested for stimulation of intragastric pressure in ra0t on sc administration; range 1-50 mg/kg
# [3] = system: Mus musculus; assay: Tested for anti-apomorphine climbing activity in mouse on sc administration
# [4] = system: Rattus norvegicus; assay: Tested for stimulation of intragastric pressure in rat on sc administration; format: functional; procedure, shortened: as §1
# [5] = system: Rattus norvegicus; assay: Tested for stimulation of intragastric pressure in rat on sc administration; range 1-10 mg/kg; format: functional; procedure, shortened: as §1
# [6] = Rattus norvegicus, read-out: ED50
# [7] = Mus musculus, sc, read-out: ED50
structure (smiles),measurement,setting,value
COc1cc(N)c(Cl)cc1C(=O)NC1CCC2CCCCN2C1 (configuration not stated),ED50,[1],1 mg/kg
COc1cc(N)c(Cl)cc1C(=O)NC1CCCN2CCCCC12 (configuration not stated),ED50,[2],1 mg/kg
COc1cc(N)c(Cl)cc1C(=O)NC1CCCN2CCCCC12 (stereo in doubt; 2a),ED50,[3],>50 mg/kg
same,ED50,[1],1 mg/kg
COc1cc(N)c(Cl)cc1C(=O)NC1CCCN2CCCCC12 (stereo in doubt; 2b),ED50,[3],0.4 mg/kg
same,ED50,[1]; [6],> 50 mg/kg
COc1cc(N)c(Cl)cc1C(=O)NC1CCC2CCCCN2C1 (stereo in doubt; 2c),ED50,[3],12 mg/kg
same,ED50,[1]; [6],1 mg/kg
COc1cc(N)c(Cl)cc1C(=O)NC1CCN2CCCCC2C1 (stereo in doubt; 2e),ED50,[4],4 mg/kg
same,ED50,[3],7 mg/kg
COc1cc(N)c(Cl)cc1C(=O)NC1CCN2C(C)CCCC2C1 (stereo in doubt; 2f) [BRL-20627],ED50,[3],>50 mg/kg
same,ED50,[1]; [6],1 mg/kg
COc1cc(N)c(Cl)cc1C(=O)NC1CCN2CCCCC2C1 (stereo in doubt; 2g),ED50,[4],0.8 mg/kg
same,ED50,[3],25 mg/kg
COc1cc(N)c(Cl)cc1C(=O)NC1CCC2CCCCN2C1 (stereo in doubt; form 1),ED50,[5],1 mg/kg
same,ED50,[3],10 mg/kg
COc1cc(N)c(Cl)cc1C(=O)NC1CCN2C(C)CCCC2C1 (stereo in doubt; form 1) [BRL-20627],ED50,[4]; [6],0.8 mg/kg
same,ED50,[3]; [7],25 mg/kg
COc1cc(N)c(Cl)cc1C(=O)NC1CCC2CCCCN2C1 (stereo in doubt; form 2),ED50,[5]; [6],1 mg/kg
same,ED50,[3]; [7],10 mg/kg
COc1cc(N)c(Cl)cc1C(=O)NC1CCN2C(C)CCCC2C1 (stereo in doubt; form 2) [BRL-20627],ED50,[4],0.8 mg/kg
same,ED50,[3],25 mg/kg
COc1cc(N)c(Cl)cc1C(=O)NC1CCN2C(C)CCCC2C1 (configuration not stated) [BRL-20627],ED50,[1],1 mg/kg
CCN(CC)CCNC(=O)c1cc(Cl)c(N)cc1OC [METOCLOPRAMIDE],ED50,[4],1 mg/kg
same,ED50,[4]; [6],1 mg/kg
same,ED50,[3],0.75 mg/kg
same,ED50,[3]; [7],0.75 mg/kg
